pIC50: −log10 of the molar value. Each block holds one compound with its values, some of them ahead of it.
Tests used:
[1] = test system: T1, Aurora kinase A (Homo sapiens), O14965 [T288D]; experiment: Inhibition of Aurora kinase A T288D mutant expressed in Escherichia coli BL21 DE3 at 10 uM
T1 sequence (whole entry): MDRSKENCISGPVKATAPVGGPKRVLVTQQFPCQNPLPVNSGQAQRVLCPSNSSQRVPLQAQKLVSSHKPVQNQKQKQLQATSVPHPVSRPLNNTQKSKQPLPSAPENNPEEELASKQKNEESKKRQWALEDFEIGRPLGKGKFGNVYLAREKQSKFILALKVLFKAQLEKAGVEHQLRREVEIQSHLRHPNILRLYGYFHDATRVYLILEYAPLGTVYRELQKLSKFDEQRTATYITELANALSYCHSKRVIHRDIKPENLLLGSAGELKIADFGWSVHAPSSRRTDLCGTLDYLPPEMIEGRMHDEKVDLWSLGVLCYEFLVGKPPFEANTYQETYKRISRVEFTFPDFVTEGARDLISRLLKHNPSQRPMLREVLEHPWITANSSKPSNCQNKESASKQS

Aurora kinase A = Aurora kinase A (Homo sapiens, UniProt O14965, T288D); experiment: Inhibition of Aurora kinase A T288D mutant expressed in Escherichia coli BL21 DE3
[2] = molecular target: Aurora kinase A (Homo sapiens) (UniProt O14965); experiment: Inhibition of Aurora kinase A Thr288 autophosphorylation in human HCT116 cells by Western blot; assay type: cell-based; conditions: HCT-116
In short: (§1)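 HCT-116 cells, 4 × 10^5 per well, were seeded for 24 h and synchronized with 40 ng/mL nocodazole for 16 h. They were then exposed to compound at 0.625–40 µM for 2 h at 37 °C. Cells were lysed in SDS sample buffer (pH 6.8, 2% SDS) at 95 °C for 10 min, and 50 µg was run on SDS-PAGE. Blots were probed for phospho-Aurora A (Thr288) and phospho-histone H3 (Ser10) with HRP detection.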

[3] = molecular target: Aurora kinase B (Homo sapiens) (UniProt Q96GD4); experiment: Inhibition of Aurora kinase B in human HCT116 cells assessed as reduced phosphorylated histone H3 levels by Western blot; assay type: cell-based; conditions: HCT-116; in short: as §1
[4] = molecular target: Tyrosine-protein kinase ABL1 (Homo sapiens) (UniProt P00519); experiment: Inhibition of ABL1 at 1 uM relative to control
[5] = molecular target: RAC-alpha serine/threonine-protein kinase (Homo sapiens) (UniProt P31749); experiment: Inhibition of AKT1 at 1 uM relative to control
[6] = molecular target: ALK tyrosine kinase receptor (Homo sapiens) (UniProt Q9UM73); experiment: Inhibition of ALK at 1 uM relative to control
[7] = molecular target: 5'-AMP-activated protein kinase catalytic subunit alpha-1 (Homo sapiens) (UniProt Q13131); experiment: Inhibition of AMPK alpha-1/beta-1/gamma-1 at 1 uM relative to control
[8] = molecular target: Aurora kinase A (Homo sapiens) (UniProt O14965); experiment: Inhibition of AURKA at 1 uM relative to control
[9] = molecular target: Aurora kinase B (Homo sapiens) (UniProt Q96GD4); experiment: Inhibition of AURKB at 1 uM relative to control
[10] = molecular target: Aurora kinase C (Homo sapiens) (UniProt Q9UQB9); experiment: Inhibition of AURKC at 1 uM relative to control
[11] = molecular target: Cyclin-dependent kinase 2 (Homo sapiens) (UniProt P24941); experiment: Inhibition of CDK2/Cyclin A at 1 uM relative to control
[12] = molecular target: Serine/threonine-protein kinase Chk1 (Homo sapiens) (UniProt O14757); experiment: Inhibition of CHK1 at 1 uM relative to control
[13] = molecular target: Epidermal growth factor receptor (Homo sapiens) (UniProt P00533); experiment: Inhibition of EGFR at 1 uM relative to control
[14] = molecular target: Ephrin type-A receptor 1 (Homo sapiens) (UniProt P21709); experiment: Inhibition of EPHA1 at 1 uM relative to control
[15] = molecular target: Receptor tyrosine-protein kinase erbB-2 (Homo sapiens) (UniProt P04626); experiment: Inhibition of ERBB2 at 1 uM relative to control
[16] = molecular target: Vascular endothelial growth factor receptor 1 (Homo sapiens) (UniProt P17948); experiment: Inhibition of FLT1 at 1 uM relative to control
[17] = molecular target: Receptor-type tyrosine-protein kinase FLT3 (Homo sapiens) (UniProt P36888); experiment: Inhibition of FLT3 at 1 uM relative to control
[18] = molecular target: Serine/threonine-protein kinase mTOR (Homo sapiens) (UniProt P42345); experiment: Inhibition of FRAP1 at 1 uM relative to control
[19] = molecular target: Insulin-like growth factor 1 receptor (Homo sapiens) (UniProt P08069); experiment: Inhibition of IGF1R at 1 uM relative to control
[20] = molecular target: Inhibitor of nuclear factor kappa-B kinase subunit epsilon (Homo sapiens) (UniProt Q14164); experiment: Inhibition of IKK epsilon at 1 uM relative to control
[21] = molecular target: Tyrosine-protein kinase JAK2 (Homo sapiens) (UniProt O60674); experiment: Inhibition of JAK2 at 1 uM relative to control
[22] = molecular target: Mast/stem cell growth factor receptor Kit (Homo sapiens) (UniProt P10721); experiment: Inhibition of KIT at 1 uM relative to control
[23] = molecular target: Mitogen-activated protein kinase 14 (Homo sapiens) (UniProt Q16539); experiment: Inhibition of MAPK14 at 1 uM relative to control
[24] = molecular target: Hepatocyte growth factor receptor (Homo sapiens) (UniProt P08581); experiment: Inhibition of cMET at 1 uM relative to control
[25] = molecular target: High affinity nerve growth factor receptor (Homo sapiens) (UniProt P04629); experiment: Inhibition of NTRK1 at 1 uM relative to control
[26] = molecular target: Serine/threonine-protein kinase PLK1 (Homo sapiens) (UniProt P53350); experiment: Inhibition of PLK1 at 1 uM relative to control
[27] = test system: RAF proto-oncogene serine/threonine-protein kinase (Homo sapiens), P04049 [Y340D,Y341D]; experiment: Inhibition of cRaf Y340D/Y341D mutant at 1 uM relative to control
[28] = molecular target: Proto-oncogene tyrosine-protein kinase receptor Ret (Homo sapiens) (UniProt P07949); experiment: Inhibition of RET at 1 uM relative to control
[29] = molecular target: Proto-oncogene tyrosine-protein kinase Src (Homo sapiens) (UniProt P12931); experiment: Inhibition of SRC at 1 uM relative to control
[30] = molecular target: Angiopoietin-1 receptor (Homo sapiens) (UniProt Q02763); experiment: Inhibition of TEK at 1 uM relative to control
[31] = molecular target: Phosphatidylinositol 4,5-bisphosphate 3-kinase catalytic subunit gamma isoform (Homo sapiens) (UniProt P48736); experiment: Inhibition of PIK3CG at 1 uM relative to control
[32] = molecular target: Glycogen synthase kinase-3 beta (Homo sapiens) (UniProt P49841); experiment: Inhibition of GSK3-beta at 1 uM relative to control
[33] = molecular target: 3-phosphoinositide-dependent protein kinase 1 (Homo sapiens) (UniProt O15530); experiment: Inhibition of PDK1 at 1 uM relative to control

Aurora kinase B (Homo sapiens), sequence (Q96GD4 whole entry): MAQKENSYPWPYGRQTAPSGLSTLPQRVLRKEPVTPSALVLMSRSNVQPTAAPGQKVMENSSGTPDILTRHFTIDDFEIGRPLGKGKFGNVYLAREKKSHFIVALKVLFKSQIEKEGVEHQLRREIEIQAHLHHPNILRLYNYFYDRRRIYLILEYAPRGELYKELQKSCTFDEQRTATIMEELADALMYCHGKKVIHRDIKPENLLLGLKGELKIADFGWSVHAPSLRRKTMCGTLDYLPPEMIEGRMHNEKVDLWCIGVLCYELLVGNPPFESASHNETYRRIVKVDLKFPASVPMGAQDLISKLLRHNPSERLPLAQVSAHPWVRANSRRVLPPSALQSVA
Aurora kinase A (Homo sapiens), sequence (O14965 whole entry): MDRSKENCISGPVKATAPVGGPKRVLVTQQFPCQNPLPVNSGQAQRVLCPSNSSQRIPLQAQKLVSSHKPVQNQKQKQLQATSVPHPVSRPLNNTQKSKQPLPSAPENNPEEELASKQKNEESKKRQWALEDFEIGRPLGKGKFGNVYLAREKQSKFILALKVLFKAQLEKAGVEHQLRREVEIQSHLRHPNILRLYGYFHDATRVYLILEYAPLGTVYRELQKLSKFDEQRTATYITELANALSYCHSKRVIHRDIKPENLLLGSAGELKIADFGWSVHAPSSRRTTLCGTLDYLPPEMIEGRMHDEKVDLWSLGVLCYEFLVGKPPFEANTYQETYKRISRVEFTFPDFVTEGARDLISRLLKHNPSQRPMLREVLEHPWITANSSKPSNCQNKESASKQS
Aurora kinase C (Homo sapiens), sequence (Q9UQB9 whole entry): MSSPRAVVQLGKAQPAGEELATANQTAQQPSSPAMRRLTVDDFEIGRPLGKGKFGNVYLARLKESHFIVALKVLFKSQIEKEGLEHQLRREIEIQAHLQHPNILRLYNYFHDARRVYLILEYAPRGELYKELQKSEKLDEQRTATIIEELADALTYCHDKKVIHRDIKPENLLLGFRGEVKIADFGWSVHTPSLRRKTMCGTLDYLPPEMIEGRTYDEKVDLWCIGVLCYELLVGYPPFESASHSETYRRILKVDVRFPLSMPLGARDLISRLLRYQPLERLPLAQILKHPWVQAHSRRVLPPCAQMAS
Serine/threonine-protein kinase PLK1 (Homo sapiens), sequence (P53350 whole entry): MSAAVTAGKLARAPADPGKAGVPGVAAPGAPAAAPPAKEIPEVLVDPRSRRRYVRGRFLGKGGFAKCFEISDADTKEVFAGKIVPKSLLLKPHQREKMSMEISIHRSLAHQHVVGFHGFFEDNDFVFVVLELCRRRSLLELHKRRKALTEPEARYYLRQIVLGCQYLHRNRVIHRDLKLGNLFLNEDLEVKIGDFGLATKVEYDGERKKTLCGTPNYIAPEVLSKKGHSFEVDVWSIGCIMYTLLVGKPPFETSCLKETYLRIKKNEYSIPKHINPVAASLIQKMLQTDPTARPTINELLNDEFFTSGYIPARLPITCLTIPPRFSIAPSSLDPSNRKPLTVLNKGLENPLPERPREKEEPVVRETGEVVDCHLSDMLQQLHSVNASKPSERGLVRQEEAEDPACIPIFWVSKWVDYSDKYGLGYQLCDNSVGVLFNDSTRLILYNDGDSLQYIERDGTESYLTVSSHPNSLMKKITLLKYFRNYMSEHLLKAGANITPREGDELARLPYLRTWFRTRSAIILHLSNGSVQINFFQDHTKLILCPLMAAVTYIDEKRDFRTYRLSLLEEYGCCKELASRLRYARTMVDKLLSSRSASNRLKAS
Proto-oncogene tyrosine-protein kinase receptor Ret (Homo sapiens), sequence (P07949 whole entry): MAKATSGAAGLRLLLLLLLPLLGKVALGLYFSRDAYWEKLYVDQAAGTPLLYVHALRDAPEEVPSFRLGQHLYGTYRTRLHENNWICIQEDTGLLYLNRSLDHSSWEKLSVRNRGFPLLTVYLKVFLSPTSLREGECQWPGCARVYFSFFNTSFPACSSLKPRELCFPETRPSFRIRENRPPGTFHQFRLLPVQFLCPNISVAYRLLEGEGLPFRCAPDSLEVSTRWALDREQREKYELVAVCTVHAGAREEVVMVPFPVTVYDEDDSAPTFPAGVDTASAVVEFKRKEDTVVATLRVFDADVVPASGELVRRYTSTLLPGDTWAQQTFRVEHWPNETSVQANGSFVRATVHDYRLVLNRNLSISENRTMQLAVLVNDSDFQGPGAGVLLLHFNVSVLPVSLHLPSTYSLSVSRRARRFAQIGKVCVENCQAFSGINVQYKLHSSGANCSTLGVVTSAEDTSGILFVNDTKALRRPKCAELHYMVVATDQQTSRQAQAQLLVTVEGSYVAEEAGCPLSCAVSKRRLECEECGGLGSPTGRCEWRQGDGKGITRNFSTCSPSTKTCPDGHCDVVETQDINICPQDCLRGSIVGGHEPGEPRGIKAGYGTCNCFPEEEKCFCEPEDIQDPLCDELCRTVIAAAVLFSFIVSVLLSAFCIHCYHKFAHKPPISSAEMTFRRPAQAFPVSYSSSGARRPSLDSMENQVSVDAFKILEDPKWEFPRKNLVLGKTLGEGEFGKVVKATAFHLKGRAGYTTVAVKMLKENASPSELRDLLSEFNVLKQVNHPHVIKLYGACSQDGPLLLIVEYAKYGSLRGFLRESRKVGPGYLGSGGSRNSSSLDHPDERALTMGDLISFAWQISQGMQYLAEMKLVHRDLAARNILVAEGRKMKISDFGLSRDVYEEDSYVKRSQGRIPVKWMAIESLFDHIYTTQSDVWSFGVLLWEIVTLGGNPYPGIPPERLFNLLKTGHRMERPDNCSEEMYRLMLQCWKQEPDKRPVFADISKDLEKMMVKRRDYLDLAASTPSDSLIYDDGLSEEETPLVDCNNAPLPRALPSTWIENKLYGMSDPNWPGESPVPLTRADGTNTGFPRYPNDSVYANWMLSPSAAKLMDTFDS
Mast/stem cell growth factor receptor Kit (Homo sapiens), sequence (P10721 whole entry): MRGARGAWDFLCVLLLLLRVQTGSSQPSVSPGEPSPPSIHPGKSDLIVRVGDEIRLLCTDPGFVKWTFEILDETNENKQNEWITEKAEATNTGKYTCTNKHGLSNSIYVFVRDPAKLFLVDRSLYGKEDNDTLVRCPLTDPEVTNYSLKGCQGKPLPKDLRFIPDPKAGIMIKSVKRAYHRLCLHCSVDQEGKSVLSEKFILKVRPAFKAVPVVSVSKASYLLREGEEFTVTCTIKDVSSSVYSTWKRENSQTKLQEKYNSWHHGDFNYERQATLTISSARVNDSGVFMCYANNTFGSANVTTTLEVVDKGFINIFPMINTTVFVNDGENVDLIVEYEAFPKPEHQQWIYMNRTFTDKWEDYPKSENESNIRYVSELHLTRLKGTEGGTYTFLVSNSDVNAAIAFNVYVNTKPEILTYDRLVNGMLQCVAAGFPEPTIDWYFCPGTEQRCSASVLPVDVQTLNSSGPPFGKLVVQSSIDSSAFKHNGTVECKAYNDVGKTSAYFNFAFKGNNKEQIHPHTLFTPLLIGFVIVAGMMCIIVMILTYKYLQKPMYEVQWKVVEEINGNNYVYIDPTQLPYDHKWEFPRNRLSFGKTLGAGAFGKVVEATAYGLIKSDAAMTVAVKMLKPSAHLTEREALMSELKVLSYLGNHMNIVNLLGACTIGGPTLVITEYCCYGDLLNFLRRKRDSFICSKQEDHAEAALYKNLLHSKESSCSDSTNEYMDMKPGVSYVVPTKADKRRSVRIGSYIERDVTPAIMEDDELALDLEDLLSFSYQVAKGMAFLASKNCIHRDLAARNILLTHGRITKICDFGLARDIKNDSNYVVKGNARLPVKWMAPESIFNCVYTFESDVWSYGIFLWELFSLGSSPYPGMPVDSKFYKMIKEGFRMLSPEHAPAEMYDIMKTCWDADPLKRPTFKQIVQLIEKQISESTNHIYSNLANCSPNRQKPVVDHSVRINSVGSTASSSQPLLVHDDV
Angiopoietin-1 receptor (Homo sapiens), sequence (Q02763 whole entry, canonical isoform): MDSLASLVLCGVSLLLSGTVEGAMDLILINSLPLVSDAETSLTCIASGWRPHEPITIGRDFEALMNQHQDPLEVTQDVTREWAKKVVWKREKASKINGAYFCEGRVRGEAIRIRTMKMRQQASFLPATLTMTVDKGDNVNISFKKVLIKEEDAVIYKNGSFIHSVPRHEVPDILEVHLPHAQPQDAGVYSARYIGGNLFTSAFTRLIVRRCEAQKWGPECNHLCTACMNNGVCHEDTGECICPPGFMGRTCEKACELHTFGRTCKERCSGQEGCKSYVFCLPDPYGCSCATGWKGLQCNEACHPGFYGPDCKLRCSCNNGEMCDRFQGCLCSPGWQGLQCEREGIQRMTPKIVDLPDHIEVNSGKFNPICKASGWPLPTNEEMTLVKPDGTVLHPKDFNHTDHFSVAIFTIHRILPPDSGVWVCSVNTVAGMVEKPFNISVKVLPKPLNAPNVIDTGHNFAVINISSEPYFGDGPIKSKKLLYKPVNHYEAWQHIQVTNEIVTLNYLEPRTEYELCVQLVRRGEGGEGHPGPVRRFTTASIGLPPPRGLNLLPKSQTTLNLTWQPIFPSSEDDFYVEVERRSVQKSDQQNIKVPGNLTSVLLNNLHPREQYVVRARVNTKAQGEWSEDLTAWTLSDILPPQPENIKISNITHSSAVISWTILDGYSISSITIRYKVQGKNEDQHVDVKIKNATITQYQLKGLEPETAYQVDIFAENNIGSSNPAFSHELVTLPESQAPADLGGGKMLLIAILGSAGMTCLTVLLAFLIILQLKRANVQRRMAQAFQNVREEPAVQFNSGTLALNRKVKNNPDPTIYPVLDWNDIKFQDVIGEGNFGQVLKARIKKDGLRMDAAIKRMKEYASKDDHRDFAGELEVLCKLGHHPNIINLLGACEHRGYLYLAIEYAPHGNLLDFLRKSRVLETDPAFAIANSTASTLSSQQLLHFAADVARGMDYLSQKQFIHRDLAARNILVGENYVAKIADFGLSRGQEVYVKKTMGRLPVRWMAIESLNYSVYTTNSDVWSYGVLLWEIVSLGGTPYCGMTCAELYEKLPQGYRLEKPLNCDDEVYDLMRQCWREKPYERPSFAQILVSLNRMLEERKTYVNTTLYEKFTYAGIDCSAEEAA

Structure (SMILES): COc1ccc(/C=N/Nc2[nH]nc(C)c2C(=O)Nc2cccc(OC)c2)cc1
pIC50 (Aurora kinase A): 6.35

Structure (SMILES): COc1ccc(/C=N/Nc2[nH]nc(C)c2C(=O)NCc2cccc(NC(C)=O)c2)cc1
pIC50 (Aurora kinase A): 5.76

Structure (SMILES): COc1ccc(/C=N/Nc2[nH]nc(C)c2C(=O)Nc2cccc(NC(C)=O)c2)cc1
Activity [2]: Dose-dependent effect | Activity [3]: Dose-dependent effect | inhibition [4]: 17% | inhibition [5]: 13% | inhibition [6]: 1% | inhibition [7]: 31% | inhibition [8]: 91% | inhibition [9]: 36% | inhibition [10]: 45% | inhibition [11]: 48% | inhibition [12]: 21% | inhibition [13]: 8% | inhibition [14]: 51% | inhibition [15]: 26% | inhibition [16]: 27% | inhibition [17]: 48% | inhibition [18]: -6% | inhibition [19]: 11% | inhibition [20]: -8% | inhibition [21]: 56% | inhibition [22]: 61% | inhibition [23]: 19% | inhibition [24]: 19% | inhibition [25]: 66% | inhibition [26]: 11% | inhibition [27]: -1% | inhibition [28]: 76% | inhibition [29]: 33% | inhibition [30]: 4% | inhibition [31]: -3% | inhibition [32]: 32% | inhibition [33]: 17%

Structure (SMILES): COc1ccc(/C=N/Nc2[nH]nc(C)c2C(=O)NCc2ccccc2)cc1
pIC50 (Aurora kinase A): 5.80

Structure (SMILES): COc1ccc(/C=N/Nc2[nH]nc(C)c2C(=O)NCCc2ccc(OC)cc2)cc1
pIC50 (Aurora kinase A): 5.80

Structure (SMILES): COc1ccc(/C=N/Nc2[nH]nc(C)c2C(=O)NCCc2cccc(OC)c2)cc1
pIC50 (Aurora kinase A): 5.54

Structure (SMILES): COc1ccc(/C=N/Nc2[nH]nc(C)c2C(=O)NCCCc2ccccc2)cc1
pIC50 (Aurora kinase A): 5.71

Structure (SMILES): COc1ccc(/C=N/Nc2[nH]nc(C)c2C(=O)Nc2ccccc2)cc1
pIC50 (Aurora kinase A): 6.09

Structure (SMILES): COc1ccc(/C=N/Nc2[nH]nc(C)c2C(=O)NCCc2cccnc2)cc1
pIC50 (Aurora kinase A): 5.83

Structure (SMILES): COc1ccc(/C=N/Nc2[nH]nc(C)c2C(=O)N(C)c2ccccc2)cc1
pIC50 (Aurora kinase A): < 4.30

Structure (SMILES): COc1ccc(/C=N/Nc2[nH]nc(C)c2C(=O)Nc2ccc(OC)cc2)cc1
pIC50 (Aurora kinase A): 6.34

Structure (SMILES): COc1ccc(/C=N/Nc2[nH]nc(C)c2C(=O)Nc2ccc(F)cc2)cc1
pIC50 (Aurora kinase A): 5.84

Structure (SMILES): COc1ccc(/C=N/Nc2[nH]nc(C)c2C(=O)Nc2ccc(N(C)C)cc2)cc1
pIC50 (Aurora kinase A): 5.80

Structure (SMILES): COc1ccc(/C=N/Nc2[nH]nc(C)c2C(=O)Nc2ccc(NC(C)=O)cc2)cc1
pIC50 (Aurora kinase A): 6.14

Structure (SMILES): COc1ccc(/C=N/Nc2[nH]nc(C)c2C(=O)NCc2ccc(OC)cc2)cc1
pIC50 (Aurora kinase A): 5.79

Structure (SMILES): COc1ccc(/C=N/Nc2[nH]nc(C)c2C(=O)NCCc2ccccc2)cc1
pIC50 (Aurora kinase A): 5.87

Structure (SMILES): COc1ccc(/C=N/Nc2[nH]nc(C)c2C(=O)Nc2ccccc2OC)cc1
pIC50 (Aurora kinase A): 5.96

Structure (SMILES): COc1ccc(/C=N/Nc2[nH]nc(C)c2C(=O)NCCc2c[nH]c3ccccc23)cc1
pIC50 (Aurora kinase A): 5.97

Structure (SMILES): COc1ccc(/C=N/Nc2[nH]nc(C)c2C(=O)Nc2ccc(OC)c(OC)c2)cc1
pIC50 (Aurora kinase A): 6.02

Structure (SMILES): COc1ccc(/C=N/Nc2[nH]nc(C)c2C(=O)NCc2cccc(OC)c2)cc1
pIC50 (Aurora kinase A): 6.08

Other lines, results leading:

inhibition [1]: 3.6%
Structure (SMILES): CCOC(=O)c1c(C)n[nH]c1N/N=C/Cc1ccccc1

inhibition [1]: 16.4%
Structure (SMILES): CCOC(=O)c1c(C)n[nH]c1N/N=C/c1ccccc1

inhibition [1]: 27.5%
Structure (SMILES): CCOC(=O)c1c(C)n[nH]c1N/N=C/c1ccc(-c2ccccc2)cc1

inhibition [1]: 18.2%
Structure (SMILES): CCOC(=O)c1c(C)n[nH]c1N/N=C(\C)c1ccc(OC)cc1

inhibition [1]: 41%
Structure (SMILES): CCOC(=O)c1c(C)n[nH]c1N/N=C/c1ccc(N2CCN(C)CC2)cc1

pIC50 (Aurora kinase A): 5.71
Structure (SMILES): COc1ccc(/C=N/Nc2[nH]nc(C)c2C(=O)NCCc2c[nH]cn2)cc1

inhibition [1]: 50% | pIC50 (Aurora kinase A): 4.94
Structure (SMILES): CCOC(=O)c1c(C)n[nH]c1N/N=C/c1ccc2[nH]ccc2c1

pIC50 (Aurora kinase A): < 4.30
Structure (SMILES): COc1ccc(/C=N/Nc2[nH]nc(C)c2C(=O)N(C)Cc2ccccc2)cc1

pIC50 (Aurora kinase A): 5.28
Structure (SMILES): COc1ccc(/C=N/Nc2[nH]nc(C)c2C(=O)OCc2ccccc2)cc1

inhibition [1]: 50.3% | pIC50 (Aurora kinase A): 4.86
Structure (SMILES): CCOC(=O)c1c(C)n[nH]c1N/N=C/c1cccc2[nH]ccc12

inhibition [1]: 33.9% | pIC50 (Aurora kinase A): 4.82
Structure (SMILES): CCOC(=O)c1c(C)n[nH]c1N/N=C/c1ccc(OC)cc1

inhibition [1]: 36.5%
Structure (SMILES): CCOC(=O)c1c(C)n[nH]c1N/N=C/c1ccc(F)cc1

From ChEMBL document CHEMBL1140919, “Structure-based drug design of novel Aurora kinase A inhibitors: structural basis for potency and specificity” (J Med Chem, 2009)
